Key:
KBM5 [1] = assay: Inhibition of TNF-induced NF-kappaB activation in human KBM5 cells at 50 uM preincubated for 4 hrs followed by TNF addition measured after 30 mins by EMSA relative to control; assay type: cell-based
Method in brief: (§1)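 KBM-5 cells (IMDM, 15% FBS) were pretreated 4 h, then stimulated with bacteria-derived human recombinant TNF at 0.1 nM for 30 min. Nuclear extracts (15 μg protein) were incubated with 16 fmol 32P-labelled 45-mer HIV-LTR NF-κB oligonucleotide for 30 min at 37 °C. Complexes were resolved on 6.6% native polyacrylamide gels, and bands were quantified by phosphorimaging.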

[2] = Antiproliferative activity against human KBM5 cells after 72 hrs by MTT assay; assay type: functional, cell-based; details: KBM5, 72 h
Method in brief: (§2)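 Cells seeded at 5 × 10^3 per well in triplicate and exposed to 1, 5, 10, 25, 50, 100 or 200 μM for 72 h at 37 °C. MTT was added for 2 h, then SDS/DMF extraction buffer overnight, and A570 was read. Results are % viability, mean ± SD. Media: KBM-5 in IMDM/15% FBS; Jurkat and U266 in RPMI 1640; A549 in DMEM/10% FBS; all with penicillin/streptomycin.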

KBM5 [3] = assay: Inhibition of TNF-induced NF-kappaB activation in human KBM5 cells at 10 uM preincubated for 4 hrs followed by TNF addition measured after 30 mins by EMSA relative to control; assay type: cell-based; method in brief: as §1
[4] = Antiproliferative activity against human U266 cells after 72 hrs by MTT assay; assay type: functional, cell-based; details: U-266, 72 h; method in brief: as §2
A549 = assay: Antiproliferative activity against human A549 cells after 72 hrs by MTT assay; assay type: functional, cell-based; details: A549, 72 h; method in brief: as §2
KBM5 [5] = assay: Inhibition of TNF-induced NF-kappaB activation in human KBM5 cells at 25 uM preincubated for 4 hrs followed by TNF addition measured after 30 mins by EMSA relative to control; assay type: cell-based; method in brief: as §1
Jurkat = assay: Antiproliferative activity against human Jurkat cells after 72 hrs by MTT assay; assay type: functional, cell-based; method in brief: as §2

IC50 (A549) | IC50 (Jurkat) | Compound | fold change (FC) (KBM5 [1]) | IC50 [2] | fold change (FC) (KBM5 [3]) | IC50 [4] | fold change (FC) (KBM5 [5])
> 200 µM | > 200 µM | COc1cc(/C=C/C(O)=C/C(=O)/C=C/c2ccc(O[C@@H]3O[C@H](C(=O)O)[C@@H](O)[C@H](O)[C@H]3O)c(OC)c2)ccc1O | 5.1 | > 200 µM | 5.3 | > 200 µM | 5.3
> 200 µM | > 200 µM | COc1cc(/C=C/C(=O)/C=C(O)/C=C/c2ccc(O[C@@H]3O[C@H](C(=O)O)[C@@H](O)[C@H](O)[C@H]3O)c(OC)c2)ccc1O[C@@H]1O[C@H](C(=O)O)[C@@H](O)[C@H](O)[C@H]1O | 5.5 | > 200 µM | 5.6 | > 200 µM | 5.6
17.3 µM | 4.29 µM | COc1cc(/C=C/C(=O)CC(=O)/C=C/c2ccc(O)c(OC)c2)ccc1O [CURCUMIN] | 0.8 | 3.84 µM | 3 | 7.57 µM | 1

From ChEMBL document CHEMBL3098083, “Curcumin glucuronides: assessing the proliferative activity against human cell lines” (Bioorg Med Chem, 2014)
